Source: PubChem BioAssay (Sanford-Burnham Center for Chemical Genomics)
The list is not random: actives were taken first. Their share in the collection is about 1.1%.
PMI act hi M6P: human PMI activators, high substrate, primary screen, biochemical, fluorescence intensity, near-saturating mannose 6-phosphate. Mannose-6-phosphate isomerase (Homo sapiens), P34949. activation factor at 20 µM. coupled PMI enzyme assay, resazurin fluorescence, 20 min; active compounds read high; 1 = untreated enzyme, 0 = substrate-free blank. 190,000 tested, 0.34% active;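 active = activation factor of 2 or more at 20 µM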
Target sequence (P34949 whole entry, looked up): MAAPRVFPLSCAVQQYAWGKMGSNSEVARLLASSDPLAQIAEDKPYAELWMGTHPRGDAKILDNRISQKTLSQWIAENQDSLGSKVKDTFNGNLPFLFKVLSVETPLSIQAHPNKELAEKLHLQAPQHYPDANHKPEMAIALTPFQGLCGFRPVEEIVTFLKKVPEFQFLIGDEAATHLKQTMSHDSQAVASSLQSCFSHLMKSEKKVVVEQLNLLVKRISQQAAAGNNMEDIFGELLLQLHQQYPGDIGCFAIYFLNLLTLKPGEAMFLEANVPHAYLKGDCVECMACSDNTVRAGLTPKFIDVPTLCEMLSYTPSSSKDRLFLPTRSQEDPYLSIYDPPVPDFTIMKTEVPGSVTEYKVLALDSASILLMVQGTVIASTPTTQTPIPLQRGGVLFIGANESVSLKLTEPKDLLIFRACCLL
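Test system: human phosphomannose isomerase with PGI, G6PDH, diaphorase coupling enzymes; amount: 15 ng/mL PMI; incubation: enzyme reaction with compound 20 min at room temperature; technique: resorufin fluorescence (Ex 544/Em 590 nm) from resazurin via diaphorase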
PMI act: activators of human PMI, primary screen, biochemical, fluorescence intensity, near-Km mannose 6-phosphate. activation factor at 20 µM. 190,000 tested, 0.005% active. AID 1214, 2008. purified human PMI, coupled resazurin fluorescence, 20 min; active compounds read high; 1 = vehicle control, 0 substrate-free wells. Mannose-6-phosphate isomerase (Homo sapiens), P34949;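 active = activation factor of 2 or more at 20 µM, relative to plate controls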
Diaphorase inh: diaphorase inhibitors and chemical oxidizers, primary screen, counter-screen for diaphorase-coupled primary assays, biochemical, uHTS, resorufin fluorescence. diaphorase resazurin-to-resorufin fluorescence, NADH, 16 min; bacterial (C. kluyveri) enzyme, not human. 190,000 tested, 0.69% active. inhibition, % at 20 µM;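 active = primary screen inhibition at 20 µM above a set limit, cut at about 50% in these data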;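 also: plate controls were DMSO with full reaction for no effect and wells lacking NADH for full effect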
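controls = No-NADH positive control and DMSO neutral control | system = Clostridium kluyveri diaphorase enzyme | timing = reaction incubation of 16 min at room temperature | signal = resorufin fluorescence 544/590 nm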
Diaph act CS: compounds boosting diaphorase resazurin reduction – biochemical, uHTS, resorufin fluorescence, counter-screen for diaphorase-coupled primary assays, primary screen | Diaphorase/resazurin coupled assay, 16 min; active compounds read high; 1 = vehicle wells, 0 = NADH-free wells | activation factor at 20 µM | 190,000 tested, 0.005% active;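 active = diaphorase activity raised at least twofold by the compound at 20 µM; inactive = activation factor below 2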
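Assay system: Purified diaphorase enzyme from Clostridium kluyveri | Amount: Enzyme 0.07 U/mL final | Dosing: Compound 20 µM once, DMSO 1% | Timing: 16 min reaction at room temperature | Detection: Fluorescence, excitation 544 nm and emission 590 nm | Evaluation: Higher resorufin formation from activation or reduction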
G6PDH CS: L. mesenteroides G6PDH inhibitors, counter-screen for G6PDH-coupled screening assays, biochemical, Leuconostoc mesenteroides enzyme; 200,000 tested, 0.12% active; Purified L. mesenteroides G6PDH, diaphorase/resazurin coupled fluorescence, 45 min; glucose-6-phosphate dehydrogenase [Leuconostoc mesenteroides]; inhibition, % at 5 µM; in the data active = inhibition above about 50%
* = called active by the depositor.

How did Oc1ccc(/C=N/Nc2cc(N3CCOCC3)nc(N3CCOCC3)n2)cc1O do in these assays?
PMI act hi M6P: 0.4; PMI act: 0.2; Diaphorase inh: 64*; Diaph act CS: 0.4; G6PDH CS: 37

How did O=[N+]([O-])c1ccc(Sc2cccc3cccnc23)c2cccnc12 do in these assays?
PMI act hi M6P: 0.6; PMI act: 0.9; Diaphorase inh: 59*; Diaph act CS: 0.4; G6PDH CS: 23

How did COc1ccc([N+](=O)[O-])cc1N(CC(=O)NCCCOC(C)C)S(C)(=O)=O do in these assays?
PMI act hi M6P: 1.1; PMI act: 1.1; Diaphorase inh: -8; Diaph act CS: 1.1; G6PDH CS: 4

Results for O=C(O)c1cc(N2C(=O)C3C4C=CC(C4)C3C2=O)ccc1N1CCOCC1 (stereo unspecified) ?
PMI act hi M6P: 1; PMI act: 0.9; Diaphorase inh: 9; Diaph act CS: 0.9; G6PDH CS: 10

How did O=C1C(Nc2cccc(O)c2)=C(N2CCCCC2)C(=O)c2ccccc21 do in these assays?
PMI act hi M6P: 0.9; PMI act: 1.1; Diaphorase inh: 10; Diaph act CS: 0.9; G6PDH CS: 59*

What do the screens show for `O=[N+]([O-])c1cc2c(cc1/C=N/n1c(-c3ccccc3)n[nH]c1=S)OCO2`?
PMI act hi M6P: 1; PMI act: 1; Diaphorase inh: 55*; Diaph act CS: 0.4; G6PDH CS: -3

How did CO/N=C(\C(=O)O)c1csc(NN=C(C)C)n1 do in these assays?
PMI act hi M6P: 0.9; PMI act: 1; Diaphorase inh: 20; Diaph act CS: 0.8; G6PDH CS: 15

What do the screens show for `CCOc1c(O)ccc(/C=C2\SC(=S)NC2=O)c1[N+](=O)[O-]`?
PMI act hi M6P: 0.4; PMI act: 0.4; Diaphorase inh: 54*; Diaph act CS: 0.5; G6PDH CS: 16

What do the screens show for `Cc1ccc2cc(C)c3nnc(SCC(=O)N4CCN(C(=O)c5ccco5)CC4)n3c2c1`?
PMI act hi M6P: 0.9; PMI act: 1; Diaphorase inh: 51*; Diaph act CS: 0.5; G6PDH CS: 6

Results for N#Cc1c2n(c3c(=S)nc[nH]c13)CCCCC2 ?
PMI act hi M6P: 1; PMI act: 0.9; Diaphorase inh: 54*; Diaph act CS: 0.5; G6PDH CS: 4

How did NNc1nc(-c2ccccc2)cs1 do in these assays?
PMI act hi M6P: 2*; PMI act: 1.6; Diaphorase inh: 14; Diaph act CS: 0.9; G6PDH CS: -4

What do the screens show for `CN1C(=O)/C(=C/c2ccccc2OCc2ccc(C(=O)O)cc2)NC1=S`?
PMI act hi M6P: 0.9; PMI act: 0.9; Diaphorase inh: 58*; Diaph act CS: 0.4; G6PDH CS: 13

How did C(=N\Nc1ccccn1)/c1ccc(N2CCOCC2)cc1 do in these assays?
PMI act hi M6P: 0.8; PMI act: 0.9; Diaphorase inh: 0; Diaph act CS: 1; G6PDH CS: 8

What do the screens show for `NC(=O)CSc1nnc(SCc2ccc(F)cc2)s1`?
PMI act hi M6P: 1; PMI act: 0.9; Diaphorase inh: 7; Diaph act CS: 0.9; G6PDH CS: 1

How did Cc1cccc(C)c1N1CCN(C(=O)N2CCCCC2)CC1 do in these assays?
PMI act hi M6P: 2*; PMI act: 1.6; Diaphorase inh: 10; Diaph act CS: 0.9; G6PDH CS: 8

What do the screens show for `COC(=O)c1cccc(NC(=O)c2cccnc2C(=O)O)c1C`?
PMI act hi M6P: 1.1; PMI act: 1; Diaphorase inh: 2; Diaph act CS: 1; G6PDH CS: 8

Results for CC(=O)c1cc(-c2ccc(F)cc2)n(CCC(=O)Nc2cccc(C)n2)c1C ?
PMI act hi M6P: 1; PMI act: 1; Diaphorase inh: 8; Diaph act CS: 0.9; G6PDH CS: 11

Results for O=C(c1cc(-c2cccnc2)nc2ccc(Br)cc12)N1CCN(c2ncccn2)CC1 ?
PMI act hi M6P: 0.9; PMI act: 0.9; Diaphorase inh: 17; Diaph act CS: 0.8; G6PDH CS: 11

What do the screens show for `O=C(CSc1nnc(CCCN2C(=O)c3cccc4cccc(c34)C2=O)n1-c1ccccc1)NCCCO`?
PMI act hi M6P: 0.9; PMI act: 0.8; Diaphorase inh: 44; Diaph act CS: 0.6; G6PDH CS: -2

How did Nn1c(-c2ccccc2Cl)nnc1-c1ccccc1Cl do in these assays?
PMI act hi M6P: 2.2*; PMI act: 1.7; Diaphorase inh: 9; Diaph act CS: 0.9; G6PDH CS: 11

Results for O=C(c1noc2c1CCCC2)N1CCC(CO)(Cc2ccccc2Cl)CC1 ?
PMI act hi M6P: 0.9; PMI act: 0.9; Diaphorase inh: 23; Diaph act CS: 0.8; G6PDH CS: 5

What do the screens show for `CCCCCCN1Cc2ccccc2C1`?
PMI act hi M6P: 0.9; PMI act: 0.9; Diaphorase inh: 8; Diaph act CS: 0.9; G6PDH CS: 4

How did CCCCSc1nc(C)[nH]c1[N+](=O)[O-] do in these assays?
PMI act hi M6P: 2*; PMI act: 1.7; Diaphorase inh: 15; Diaph act CS: 0.8; G6PDH CS: 2

Results for O=C(NCCO)Nc1ccc2nc(-c3ccco3)c(-c3ccco3)nc2c1 ?
PMI act hi M6P: 0.8; PMI act: 1.3; Diaphorase inh: 74*; Diaph act CS: 0.3; G6PDH CS: 31

What do the screens show for `CC(C(=O)Nc1nccs1)c1ccc([N+](=O)[O-])cc1` (stereo unspecified)?
PMI act hi M6P: 1; PMI act: 1; Diaphorase inh: -1; Diaph act CS: 1; G6PDH CS: -5

What do the screens show for `COc1ccc(CCNC(=O)CSc2nc3[nH]ncc3c(=O)n2-c2ccccc2OC)cc1OC`?
PMI act hi M6P: 1; PMI act: 1; Diaphorase inh: -1; Diaph act CS: 1; G6PDH CS: 4

Results for CC1=CC(C)(C)Nc2ccc(OC(=O)CN3C(=O)c4cccc5cccc(c45)C3=O)cc21 ?
PMI act hi M6P: 0.4; PMI act: 0.5; Diaphorase inh: 58*; Diaph act CS: 0.4; G6PDH CS: 45

What do the screens show for `C[C@@H](C(=O)OCn1nnc2ccccc2c1=O)N1C(=O)C2CCCCC2C1=O` (stereo partly specified)?
PMI act hi M6P: 1; PMI act: 1; Diaphorase inh: 6; Diaph act CS: 0.9; G6PDH CS: 7

Results for CCOC(=O)C1=C(C)N(C)C(=O)NC1c1c(C)nn(-c2ccc(C)cc2)c1Cl (stereo unspecified) ?
PMI act hi M6P: 1; PMI act: 1.1; Diaphorase inh: 2; Diaph act CS: 1; G6PDH CS: 4
